Key:
[1] = system: patients with previously treated, advanced solid tumors; assay: Phase 1 dose escalation study: safety and tolerability; format: in vivo, human
[2] = Plasma pharmacokinetics of SLC-0111 after single and repeated dosing; format: in vivo, human; conditions: for AUC(0-t) / Tmax: human, plasma, oral; for AUC(0-t): AUC(0-24), Day 1, mean; for Tmax: range of cohort means
advanced solid tumors = assay: Tumor response; format: in vivo, human
Outline: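 Patients with previously treated advanced solid tumours were enrolled in an open-label 3+3 escalation. The test compound was given as an oral liquid (100 mg/mL in lecithin/propylene glycol/PEG/TPGS vehicle) once daily, ≥2 h from meals, in 28-day cycles. CT/MRI was scored by RECIST v1.1 (CR/PR/SD/PD) every 8 weeks (±7 d) until progression, discontinuation or consent withdrawal. SD duration was counted in cycles.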

rats = assay: GLP 28-day toxicology study in rats; format: in vivo, rat; conditions: highest dose tested in rats, 28-day GLP

## NS(=O)(=O)c1ccc(NC(=O)Nc2ccc(F)cc2)cc1 [SLC-0111, 4-[(4-fluorophenyl)carbamoyl]amino-benzene sulfonamide]
[1]; 500, 1000 and 2000 mg, cycle 1, 10 evaluable patients
  Dose-limiting toxicities (in words): No protocol defined DLTs were observed
[1]; Cohort 1 (500 mg)
  Hypophosphatemia, Grade of the grade 3-4 events (CTCAE): 3
[1]; Cohort 2 (1000 mg)
  Fatigue, Grade of the grade 3-4 events (CTCAE): 3
  Pulmonary embolism (SAE), Grade (CTCAE): 3
[1]; Cohort 3 (2000 mg)
  Alanine Transaminase, Grade of the grade 3-4 events (CTCAE): 3
  Clostridium entercolitis (SAE), Grade (CTCAE): 3
  Fatigue, Grade of the grade 3-4 events (CTCAE): 3
  Hepatobiliary disorder (SAE), Grade (CTCAE): 3
  Hypophosphatemia, Grade of the grade 3-4 events (CTCAE): 3
[1]; all cohorts, 17 patients
  Total treatment emergent AEs reported over the course of the study: 184
  Treatment emergent AEs considered related to SLC-0111: 91
[1]; all cohorts, only hepatobiliary disorder drug related
  SAEs recorded across the entire study group: Three
[1]; doses of 1000 mg daily or below
  Tolerability (in words): generally well tolerated
[1]; doses up to 2000 mg daily
  Maximum tolerated dose: not established
[1]; oral liquid formulation, once daily
  Recommended phase II dose (RP2D): 1000 mg/day
[2]; 500 mg/d
  Day 28/Day 1 AUC(0-24) ratio: 2.01±0.879
  Day 28/Day 1 Cmax±SD ratio: 1.32±0.298
[2]; 1000 mg/d
  Day 28/Day 1 AUC(0-24) ratio: 1.47±1.42
  Day 28/Day 1 Cmax±SD ratio: 1.17±1.02
[2]; 2000 mg/d
  Day 28/Day 1 AUC(0-24) ratio: 2.18±0.247
  Day 28/Day 1 Cmax±SD ratio: 3.70±4.30
[2]; Cmax and AUC(0-24), days 1 and 28, 500-2000 mg
  Dose proportionality of exposure (in words): generally dose proportional
[2]; 500 mg, 500 mg, N=3
  AUC(0-t): 33000 ng·h/mL
[2]; 1000 mg, 1000 mg, N=3
  AUC(0-t): 70000 ng·h/mL
[2]; 2000 mg, 2000 mg, N=2
  AUC(0-t): 94000 ng·h/mL
[2]; Day 1, 500-2000 mg cohorts
  Tmax: 2.46 to 6.05 h
[2]; Day 28, 500-2000 mg cohorts
  Tmax: 2.61 to 5.02 h
Advanced solid tumors; all cohorts
  Objective responses: no objective responses were observed
Advanced solid tumors; cohort 1 (500 mg), one patient with sarcoma of spine
  Stable disease maintained, number of 28-day cycles: 10 cycles
Advanced solid tumors; cohort 3 (2000 mg), one patient with colorectal cancer
  Stable disease up to cycle: ≤ 7
Advanced solid tumors; observed in 2 patients
  Prolonged stable disease (SD), duration: > 24 weeks
rats
  Severe toxic dose in 10% (STD10) of treated rodents: 500 mg/kg/day

Reference: paper PMC7323835 (American Journal of Clinical Oncology, 2020)
